Source: PubChem
OXTR agonist = agonists of human oxytocin receptor; activation, % at 3 µM; AID 2435; 0.32% of 320,000 active; CHO-OTR cells, Fluo-8 calcium fluorescence; normalized: DMSO 0%, oxytocin 100%; P30559;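 active = activation above the mean of all tested compounds plus 3 SD, cutoff set per screening run, cut at about 20% in these data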;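 note: peak over basal fluorescence ratio from a 100 s FLIPR kinetic read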
TAAR1 antagonist = antagonists of human TAAR1; inhibition, % at 3 µM; 1.5% of 360,000 active; CHO RD-HGA16 TAAR1, Fluo-8 calcium fluorescence, antagonist;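 active = inhibition above a per-plate cutoff, the mean inhibition of test compounds on that plate plus 3 SD, cut at about 49% in these data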
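System: CHO RD-HGA16 cells bearing hTAAR1. Reagent: EC80 β-phenethylamine stimulus. Schedule: seeding 17-24 h prior, 75-min 37 °C, 30-min RT dye loading. Signal: Fluo-8 intracellular calcium dye fluorescence, real-time kinetic reads. Read-out: % inhibition from peak post-agonist over basal fluorescence ratio. Benchmarks: vehicle wells and EC80 agonist wells. Replicates: n of 1.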
OXTR potentiate = human OXTR potentiation; 0.061% of 320,000 active; activation, % at 3 µM; P30559; CHO-OTR cells, Fluo-8 calcium fluorescence, potentiator mode; 0% = oxytocin EC15, 100% = EC100;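 active = activation above that plate's cutoff, the mean activation of tested compounds plus 3 SD, cut at about 6.6% in these data, passing the limit was not always enough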
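Assay system: CHO cell line stably expressing human OTR | Also added: Oxytocin at about EC15, sub-maximal agonist stimulus | Times: Compound 6 min at room temperature before oxytocin, 100 s read | Measured by: Fluo-8 intracellular calcium fluorescence, ex 470-495, em 515-575 nm | Controls: EC15 oxytocin alone as 0%, 75 nM oxytocin as 100%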
V1aR counter = activates human V1a receptor in oxytocin agonist counter-screen | P37288 | activation, % at 3 µM | 0.25% of 320,000 active | CHO-V1R cells, Fluo-8 calcium fluorescence, agonist mode; 0% DMSO, 100% 3 nM vasopressin | AID 2797;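 active = activation above the mean activation of all tested compounds plus 3 SD, per screening run, cut at about 20% in these data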;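 note: signal is peak over basal fluorescence ratio across a 100 second FLIPR read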
Target sequence (P37288 whole entry, looked up): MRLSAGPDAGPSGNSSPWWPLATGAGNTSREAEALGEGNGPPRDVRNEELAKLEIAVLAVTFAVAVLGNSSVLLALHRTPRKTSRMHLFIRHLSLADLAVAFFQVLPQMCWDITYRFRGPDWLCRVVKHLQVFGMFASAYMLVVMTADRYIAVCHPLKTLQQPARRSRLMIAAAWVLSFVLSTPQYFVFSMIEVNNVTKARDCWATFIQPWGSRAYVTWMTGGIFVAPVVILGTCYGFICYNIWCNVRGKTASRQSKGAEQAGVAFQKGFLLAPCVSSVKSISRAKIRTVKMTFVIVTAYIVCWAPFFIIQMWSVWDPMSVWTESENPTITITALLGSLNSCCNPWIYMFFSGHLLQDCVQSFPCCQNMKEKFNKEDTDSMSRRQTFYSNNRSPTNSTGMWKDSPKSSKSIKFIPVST
TAAR1 agonist = human TAAR1 agonism. 0.99% of 360,000 active. Q96RJ0. AID 624467. activation, % at 3 µM. CHO RD-HGA16 TAAR1, Fluo-8 calcium fluorescence; vehicle wells 0%, saturating PEA agonist 100%;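 active = activation above the mean activation of all test compounds in the run plus 3 SD, cut at about 38% in these data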
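Test system: RD-HGA16 (CHO) cells co-expressing Gα16 and hTAAR1 | Doses: Single dose, 3 µM | Schedule: 17-24 h seeding, 75 min 37 °C dye, 30 min RT | Evaluation: % activation from peak over basal fluorescence ratio, DMSO-to-PEA scaled | Technique: Kinetic Fluo-8 calcium fluorescence | Benchmarks: Low control DMSO, high control PEA (EC100)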
A number is an active result; n = inactive; x = no result given. Hits are enriched below; roughly 2.3% of the tested compounds scored in any of these assays.

SMILES | OXTR agonist | TAAR1 antagonist | OXTR potentiate | V1aR counter | TAAR1 agonist
COc1cc(C2c3[nH]c4ccccc4c3C[C@@H]3C(=O)N(Cc4ccco4)CC(=O)N23)cc(OC)c1OC (some centres undefined) | n | 53 | n | n | n
NS(=O)(=O)c1ccc(CCNC(=O)C2CCCN(S(=O)(=O)c3cccnc3)C2)cc1 (centres undefined) | n | n | n | n | n
C[C@H]1CN([C@@H](C)CO)C(=O)c2cccc(NC(=O)c3nc4ccccc4s3)c2O[C@H]1CN(C)C(=O)Nc1ccc(F)cc1 | n | 55 | n | n | n
COCCNC(=O)C(c1cccs1)N(CCc1ccccc1)C(=O)Cn1nnc2ccccc21 (centres undefined) | n | n | n | n | 40.2
COc1ccccc1NC(=O)CN(c1ccc(C23CC4CC(CC(C4)C2)C3)cc1)S(C)(=O)=O | n | n | n | n | n
CCOC(=O)c1cnn(-c2nc(OC)cc(OC)n2)c1C(F)(F)F | n | n | n | n | n
CCN(CC)S(=O)(=O)c1ccc(/C=C/C(=O)OCC(=O)Nc2cccnc2Cl)cc1 | n | 49.3 | n | n | n
O=C(CN1CCN(Cc2ccc3c(c2)OCO3)CC1)Nc1ccc(F)cc1 | n | n | n | n | 41.4
O=C(c1nc2ccc(Cl)cn2c1CN1CCC(CO)CC1)N1CCc2ccccc2C1 | n | n | n | n | n
O=C(c1ncn(Cc2ccccc2)c1C(=O)N1CCN(c2ccccc2)CC1)N1CCN(c2ccccc2)CC1 | n | n | n | n | n
Cn1cc(S(=O)(=O)CC(=O)N2CCCc3ccccc32)c2ccccc21 | n | n | n | n | n
CCc1cc2c(COC(=O)c3cc(S(=O)(=O)N4CCOCC4)ccc3F)cc(=O)oc2cc1O | n | n | n | n | n
COc1ccccc1N(C(C)=O)C1=C(Cl)C(=O)c2ccccc2C1=O | x | 57 | x | x | n
Cc1ccc(S(=O)(=O)NC2=NCN(CCOC(=O)c3ccc([N+](=O)[O-])cc3)CN2)cc1 | n | n | n | n | n
COc1ccc(Cc2nnc(NC(=O)CSc3ccccc3)s2)cc1OC | n | n | n | n | 50
NNC(=O)Cc1cc(=O)[nH][nH]1 | x | n | x | x | n
CCn1ncc(C2=NOC(C(=O)NCCc3ccccc3)C2)c1C (centres undefined) | n | n | n | n | 61.1
O=C1C(Cl)=C(Nc2ccc(O)cc2)C(=O)c2ccccc21 | n | 56 | n | n | n
Cc1cccc(N2CCN(C(=O)C3CCN(c4nnc(-n5cccc5)s4)CC3)CC2C)c1 (centres undefined) | n | 49.0 | n | n | n
COc1ccc(OC)c(CCNC(=O)c2cccc(NC(=O)C3=C(C)OCCS3)c2)c1 | n | 57 | n | n | n
CC(=O)N1c2ccccc2[C@H](C)[C@H]1C | n | n | n | n | n
COc1ccc(/C=N/NC(=O)c2cccc(NC(=O)c3ccccc3Cl)c2)cc1OC | n | n | n | n | n
Cc1cc(C)c(S(=O)(=O)Nc2cccc(C(=O)O)c2)cc1S(=O)(=O)Nc1cccc(C(=O)O)c1 | n | n | n | n | n
Cc1ccc(NC(=O)Nc2ccno2)cc1 | n | n | n | n | n
CCN(CC)S(=O)(=O)c1ccc2oc(SCc3ccc(F)cc3)nc2c1 | n | 55 | n | n | n
SMILES | OXTR agonist | TAAR1 antagonist | OXTR potentiate | V1aR counter | TAAR1 agonist
O=C(O)c1cccc(NC(CNS(=O)(=O)c2ccc(Cl)cc2)c2ccccc2)c1 (centres undefined) | n | n | n | n | n
CCCNS(=O)(=O)c1cccc(C(=O)OCc2cc(=O)oc3cc(OC)ccc23)c1 | n | 52 | n | n | n
CN1C2CCC1/C(=C\c1ccc(F)cc1)C(=O)/C2=C/c1ccc(F)cc1 | n | n | n | n | n
Cc1[nH]c2ccccc2c1/C=C/c1nc2ccccc2c(=O)n1CCO | n | 51 | n | n | n
O=C(Nc1cccc(-n2cnnn2)c1)c1cccc(Cl)c1 | n | n | n | n | n
CC(=NNc1nc2ccccc2s1)c1ncccn1 | x | 74 | x | x | 49
COc1cc([N+](=O)[O-])cc(/C=C2/SC(=S)N(Cc3ccccc3)C2=O)c1O | 82 | n | n | 64 | n
O=C(NNc1ncnc2c1cnn2-c1ccc(F)cc1)c1ccco1 | n | n | n | n | n
COc1cc(OC)c(OC)cc1/C=C1\CC(C)C/C(=C\c2cc(OC)c(OC)cc2OC)C1=O (centres undefined) | n | 51 | n | n | n
COC(=O)CN1C(=O)S/C(=C/c2ccc(N3CCCCC3)o2)C1=O | n | 60 | n | n | 100
Cc1cc(C)cc(-n2c(C)cc(C(=O)CSc3nnnn3C)c2C)c1 | n | n | n | n | 38
Cc1cccc(NC(=O)CSCC(=O)NCc2cccc(C(F)(F)F)c2)c1 | n | n | n | n | n
CC(C)C(=O)OCC(=O)NCc1ccccc1Cl | n | n | n | n | n
COc1ccccc1C(=O)NC(=S)Nc1ccc(N2CCN(C(=O)c3ccco3)CC2)cc1 | n | n | n | n | n
COc1ccc(/C=C2\CN(Cc3ccccc3)C/C(=C\c3ccc(OC)cc3OC)C2=O)c(OC)c1 | n | 57.3 | n | n | n
O=C(O)C1=CC[C@@H](c2ccc(Cl)cc2)N(S(=O)(=O)c2ccc(Cl)cc2)[C@H]1c1cccc(Cl)c1 | n | 64 | n | n | n
COC(=O)c1ccc(NS(=O)(=O)c2ccc3c(c2)n(C)c(=O)n3C)cc1 | n | n | n | n | n
CCCc1ccc2oc(C(=O)N3CCN(CC(=O)NC(C)C)CC3)c(C)c2c1 | n | n | n | n | n
OC(CNCCc1ccc(Cl)cc1)COc1ccc2ccccc2c1 (centres undefined) | x | n | x | x | 42
NC(=O)c1ccsc1NC(=O)CSc1ccccc1F | n | n | n | n | n
Cc1cccc(N2CCN(C(=O)C3CCN(S(=O)(=O)c4cccc5nsnc45)CC3)CC2C)c1 (centres undefined) | n | 59.7 | n | n | n
COc1ccc(C(=O)c2sc(Nc3cccc(OC)c3)c(C(=O)Nc3cccc(C)c3C)c2N)cc1 | n | n | n | n | 37.5
C[C@H]1CN([C@@H](C)CO)C(=O)c2cccc(NC(=O)Nc3ccc(C(F)(F)F)cc3)c2O[C@@H]1CN(C)C(=O)Nc1ccc(F)cc1 | n | 56 | n | n | n
O=C(Nc1nnc(SCc2ccc(F)cc2)s1)C1CC(=O)N(c2ccc3c(c2)OCCO3)C1 (centres undefined) | n | n | n | n | 38
COc1ccc(N(CC(=O)Nc2ccc3c(c2)OCO3)S(=O)(=O)c2ccccc2)c(OC)c1 | n | 56 | n | n | n
COc1ccc2c(COC(=O)c3cccc(S(=O)(=O)NCC(C)C)c3)cc(=O)oc2c1 | n | 65 | n | n | n
